Pyk2 oligo antag: antagonists of Pyk2 self-association, primary screen, Q293 cells, FERM NanoBiT luminescence, HTS | hit rate 0.83% among 99,000 | z-score (the deposit names both 25 µM and 10 µM) | stronger effect = lower value;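 active = Z-score of -3 or lower, scaled per plate to the spread of control and sample wells; inactive = z-score above -3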;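 also: negative z-score means lost luminescence so less FERM oligomerization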
Target sequence (Q14289 whole entry, looked up): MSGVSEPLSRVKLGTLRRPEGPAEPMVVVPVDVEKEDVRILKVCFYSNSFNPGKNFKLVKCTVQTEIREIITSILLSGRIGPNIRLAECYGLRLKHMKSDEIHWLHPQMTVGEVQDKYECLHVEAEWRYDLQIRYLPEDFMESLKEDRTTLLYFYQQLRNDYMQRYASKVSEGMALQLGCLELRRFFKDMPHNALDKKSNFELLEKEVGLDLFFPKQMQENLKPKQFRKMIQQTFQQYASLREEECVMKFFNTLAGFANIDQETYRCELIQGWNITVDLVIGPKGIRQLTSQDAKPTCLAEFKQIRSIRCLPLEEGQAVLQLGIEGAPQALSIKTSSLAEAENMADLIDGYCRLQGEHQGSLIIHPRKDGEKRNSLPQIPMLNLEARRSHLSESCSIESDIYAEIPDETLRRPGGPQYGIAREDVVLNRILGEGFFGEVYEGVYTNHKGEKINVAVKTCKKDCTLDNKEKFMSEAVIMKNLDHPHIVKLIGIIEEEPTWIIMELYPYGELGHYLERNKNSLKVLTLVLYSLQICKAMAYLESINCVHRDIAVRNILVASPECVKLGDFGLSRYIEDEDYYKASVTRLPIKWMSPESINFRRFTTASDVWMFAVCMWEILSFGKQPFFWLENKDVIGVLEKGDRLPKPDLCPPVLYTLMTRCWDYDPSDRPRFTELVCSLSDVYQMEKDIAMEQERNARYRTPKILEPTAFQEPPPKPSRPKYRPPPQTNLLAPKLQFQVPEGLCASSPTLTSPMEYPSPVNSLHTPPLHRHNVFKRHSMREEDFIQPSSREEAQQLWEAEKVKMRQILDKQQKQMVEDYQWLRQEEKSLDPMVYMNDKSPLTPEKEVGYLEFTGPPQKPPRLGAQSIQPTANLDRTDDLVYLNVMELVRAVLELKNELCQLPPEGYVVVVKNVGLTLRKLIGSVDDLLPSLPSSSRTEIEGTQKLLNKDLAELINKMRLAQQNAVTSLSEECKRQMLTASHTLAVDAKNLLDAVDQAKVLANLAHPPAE
hDAT+cocaine: changed hDAT dopamine uptake under cocaine IC80, either direction, primary screen, cocaine antagonist project, cell-based, LLC-PK1 hDAT, [14C]-dopamine uptake, MLSMR; LLC-PK1 hDAT cells, [14C]-dopamine uptake with cocaine IC80; actives deviate in either direction; hit rate 1.3% among 110,000; Sodium-dependent dopamine transporter (Homo sapiens), Q01959; B-score at 10 µM; AID 449768, 2010;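 active = Z score or B-score, a plate-position-corrected score, falls beyond the plate's 99.7% confidence bounds, in either direction; inactive = both scores lie inside the 99.7% bounds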;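 also: scored against the spread of the other compound wells on the same plate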
Cav32 inh: Cav3.2 calcium influx blockers – cell-based, Fluo-4 calcium fluorescence, FDSS, MLSMR library, primary screen; hit rate 4% among 100,000; B-score at 10 µM; Voltage-dependent T-type calcium channel subunit alpha-1H (Homo sapiens), O95180; Cav3.2-expressing cells; stronger effect = lower value;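 active = single-dose well whose peak fluorescence ratio is a statistical outlier from its plate by either plate-standardised score or position-corrected B-score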
Measles CPE: compounds protecting cells from measles virus cytopathic effect, primary screen, measles RdRp inhibitor project, single point, MLSMR library, absorbance. hit rate 1.5% among 140,000. Measles virus-infected cells, CPE protection. protection (pct of control), % at 4 µM; in the data active = protection mostly above about 24%, no sharp cut-off; inactive = mostly below about 26%
HIV Rev-RRE inh: HIV-1 Rev-RRE binding inhibitors, primary screen, biochemical, FRET, protein-RNA interaction; P05866; Rev peptide-RRE RNA binding; inhibition, % at 8 µM; hit rate 0.79% among 97,000; AID 704, 2007;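 active = inhibition above the screen-wide mean plus 3 SD, cut at about 35% in these data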;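 also: 0% = median DMSO wells and 100% = median Neomycin B control wells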
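Assay system: Rev peptide and RRE RNA, both fluorescently labelled; times: 5 min preincubation and 15 min binding, 25 °C; detection: FRET, ex 480 nm, em 540 and 671 nm; read-out basis: % inhibition from 671/540 nm acceptor-to-donor ratio, scaled between controls; benchmarks: DMSO low control, neomycin B high control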
Phagocyt inh: inhibitors of macrophage phagocytosis, primary screen, imaging, J774A.1 cells, IgG beads | J774A.1 macrophage IgG-bead phagocytosis | hit rate 0.07% among 110,000 | inhibition, % at 5 µM;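 active = inhibition above the mean of the plate negative controls plus 5 SD, cut at about 13% in these data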;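 also: phagocytic index as fraction of beads internalized from green versus red external bead signal; plate controls were DMSO negative control for no effect and cytochalasin-D positive control for full effect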
* = called active by the depositor; nt = no result given; + = active, no number; [ ] = another dose, or the depositor's remark. Sampled rows, rich in hits. Any-hit rate of the full collection: about 5.9%.

SMILES	Pyk2 oligo antag	hDAT+cocaine	Cav32 inh	Measles CPE	HIV Rev-RRE inh	Phagocyt inh
CCOC(=O)/C=C/c1ccc2c(c1)S(=O)(=O)N(c1cccc(OC)c1)[C@H]2CC(=O)OCC	nt	0.34	0.55	nt	nt	nt
CCCOc1ccc(/C=C/C(=O)Nc2ccc([N+](=O)[O-])cc2)cc1	1.1	-0.0013	1	51*	-4	-3
CCOC(=O)c1c(NC(=O)c2cnn3c2NC(c2cccc(OC)c2)CC3C(F)(F)F)sc2c1CCCC2 (stereo not given)	nt	nt	nt	2	nt	-10
C=CCCCCCCCCC(=O)NN	0.41	0.2	-0.14	6	4	0
O=C(CCn1nc(-c2ccc(Cl)cc2)c2ccccc2c1=O)NCCN1CCOCC1	-0.1	-0.19	0.72	3	3	0
CCCn1c(SCC(=O)Nc2cc(S(=O)(=O)N3CCOCC3)ccc2OC)n[nH]c1=O	nt	nt	nt	50*	nt	-8
O=S(=O)(c1ccccc1C(F)(F)F)N1CCC(n2cnc3ccccc32)CC1	0.23	2.7*	-0.86	17	1	1
Cc1ccc(S(=O)(=O)N[C@H](C(=O)OCn2nnc3ccccc3c2=O)C(C)C)cc1	0.96	-0.048	-3.8*	5	7	-1
CCSc1nnc(-c2cnn(-c3ccccc3)c2-n2cccc2)n1C	-0.07	1.4	2.3	0	-3	nt
O=C(O)CCC(=O)N1CCN(c2nc(-c3ccccc3Cl)c3cc(Br)ccc3n2)CC1	0.4	3*	1.2	8	0	nt
O=C(Cn1nc(Cc2cccnc2)c2ccccc2c1=O)N1CCN(c2ccccn2)CC1	nt	-0.54	-3.3*	0	4	0
O=C1NCCN1Cc1ccccc1F	-0.19	0.019	-0.47	40*	2	nt
c1ccc2sc(N3CN(CCN4CCOCC4)CN(c4nc5ccccc5s4)C3)nc2c1	-0.03	0.59	-5.7*	9	nt	0
CCOC(=O)CNc1c(-c2ccccc2)nc2ccc(Cl)cn12	0.4	-0.023	-1.9	19	-2	0
COCc1cc(=O)n2[nH]c(-c3ccsc3-n3c(C)ccc3C)cc2n1	-0.11	0.11	1.1	6	1	nt
COC(=O)c1nc2n(n1)C(c1ccc(OC)c(OC)c1OC)C1=C(CCCC1=O)N2 (stereo not given)	0.33	0.041	0.64	3	nt	2
C=CCOc1ccc2ccccc2c1/C=N/O	1.1	0.2	-1.5*	7	10	0
CCCc1cc(=O)[nH]c(SCC)n1	-0.66	1.1	0.12	9	4	nt
COCCn1cnnc1SCC(=O)Nc1ccccc1C(=O)Nc1ccc2c(c1)OCO2	1.3	-0.54	0.7	5	6	-2
COC(=O)CN=C1OC(=O)N2C(=O)C3=C4[C@@H](C[C@H]5C(=O)N(c6ccccc6)C(=O)[C@H]5[C@H]4[C@@]12Cc1ccccc1)[C@H]1C(=O)N(c2ccccc2)C(=O)[C@H]1[C@H]3C	nt	0.12	-0.78	nt	nt	nt
Cc1ccc(NC(=O)C(=O)NCc2ccc(/C=C(/C#N)C(=O)NCc3cccnc3)o2)cc1C	nt	nt	nt	21	nt	nt
N#CC1=C(N)C(C#N)(C#N)[C@H](c2ccoc2)[C@H]2CN(Cc3ccccc3)CC=C12	-0.06	-0.4	nt	12	100*[fluorescence artefact?]	5
CCOc1ccc(-c2nnc3n2N=C(c2ccc(OC)cc2)CS3)cc1	0.17	-0.12	-1	10	0	nt
O=C(NCCNCCO)C1(C(F)(F)F)C/C(=C\CCO)CCCO1 (stereo not given)	nt	-0.15	0.55	nt	nt	nt
CN(Cc1ccccc1)C(=O)CCS(=O)(=O)c1ccc2c(c1)n(C)c(=O)c(=O)n2C	nt	-0.23	-4.9*	17	nt	-1
SMILES	Pyk2 oligo antag	hDAT+cocaine	Cav32 inh	Measles CPE	HIV Rev-RRE inh	Phagocyt inh
CC(=O)C1=C(O)C(=O)N(c2cc(C(C)(C)C)on2)C1c1ccc(Br)cc1 (stereo not given)	0.65	0.59	-5.9*	5	nt	0
C/C(CCC12CC3CC(CC(C3)C1)C2)=N\NC(N)=S	-0.05	-0.055	-1.5	6	1	0
C=CCN1C(=O)C(CC(=O)Nc2ccccc2)SC1=Nc1ccc(S(N)(=O)=O)cc1 (stereo not given)	-0.44	-1.1	-0.057	22	1	nt
COc1ccc(Cn2c(=O)[nH]c3cc(C(=O)N4CCN(Cc5ccccc5)CC4)ccc3c2=O)cc1	-1.2	0.23	-7.5*	5	7	2
Cc1nc(-c2ccc(Cl)cc2)sc1C1(C)CC(c2ccc(C#N)cc2)=NO1 (stereo not given)	nt	0.15	-0.26	nt	nt	nt
COc1cccc(-n2c(SCC(=O)Nc3nccs3)nnc2-c2ccoc2C)c1	-1.8	1.1	-4*	8	12	nt
O=C(O)CSc1nc(C(F)(F)F)cc(=O)n1-c1ccccc1	-0.74	-0.46	-0.18	49*	8	nt
O=C(O)CCC(=O)NNc1ccccc1[N+](=O)[O-]	nt	nt	nt	14	nt	1
CCOC(=O)c1sc(NC(=O)c2cc(-c3ccccc3C)nc3ccccc23)c(C#N)c1C	-3.7*	-0.84	-6.8*	4	10	2
CC(C)CC(C(=O)O)N1C(=O)C2C3CC(C2C1=O)C1C(c2ccccc2)c2sc(=O)[nH]c2SC31 (stereo not given)	nt	nt	nt	6	nt	0
O=C(NCc1ccco1)c1cc(-c2ccco2)on1	-0.06	-0.57	0.064	85*	0	-1
CCOC(=O)c1[nH]c(=O)[nH]c1COC(=O)c1cc2ccccc2o1	0.75	-1.4	-0.041	40*	4	0
Cn1cccc1Cc1nnc(SCC(=O)Nc2ccc(Cl)cc2)n1-c1ccc(F)cc1	nt	2.8*	-9.8*	8	nt	0
Cc1ccccc1NC(=O)/C(=C/c1ccccc1)c1ccccc1	-1.7	1.1	-4.8*	3	16	nt
O=C(/C=C/c1ccccc1)NC(NC(=S)Nc1ccc(Cl)cc1Cl)C(Cl)(Cl)Cl (stereo not given)	nt	nt	nt	15	nt	-11
CCNc1nc(N2CCCCC2)nc(-n2nnc(C(=O)OCC)c2C)n1	-1.4	2.8*	-0.47	30	9	0
CCCCCCC(=O)Nc1nc(C)c(-c2csc(Nc3cc(OC)ccc3OC)n2)s1	nt	2.4*	-0.61	9	3	6
Cc1ccc2nc(-c3cccnc3SCC(=O)N3c4ccccc4CC3C)[nH]c2c1 (stereo not given)	-0.93	0.076	-4.4*	5	2	1
N#CC1=C2SCC(O)(c3ccccc3)N2C(=O)CC1c1cccs1 (stereo not given)	-1	-0.56	-2	13	15	nt
